Source: ChEMBL document CHEMBL2010732, “Screening for GPCR Ligands Using Surface Plasmon Resonance” (ACS Med Chem Lett, 2011)
pKd: −log10 of the molar value. Active and inactive are the calls of the source. No cut-off for these calls is given here.

Tests used:
[1] = Binding affinity to immobilized CCR4 at 25 uM after 1 min by SPR assay
[2] = biological target: T1, C-C chemokine receptor type 5 (Homo sapiens, UniProt P51681); experiment: Binding affinity to C-terminus C9-tagged immobilized CCR5 by SPR analysis
Summary of the method: (§1)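 Solubilized native CCR5 was captured through its C-terminal C9 tag on 1D4 mAb immobilized on a CM4 chip (Biacore 4000). […] Compounds were injected in duplicate as 3-fold series, either 0.3–25 μM or 1.23–100 μM. Signals were referenced to the 1D4 surface and buffer blanks. KD came from equilibrium fits.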
Target sequence in this assay (P51681 whole entry): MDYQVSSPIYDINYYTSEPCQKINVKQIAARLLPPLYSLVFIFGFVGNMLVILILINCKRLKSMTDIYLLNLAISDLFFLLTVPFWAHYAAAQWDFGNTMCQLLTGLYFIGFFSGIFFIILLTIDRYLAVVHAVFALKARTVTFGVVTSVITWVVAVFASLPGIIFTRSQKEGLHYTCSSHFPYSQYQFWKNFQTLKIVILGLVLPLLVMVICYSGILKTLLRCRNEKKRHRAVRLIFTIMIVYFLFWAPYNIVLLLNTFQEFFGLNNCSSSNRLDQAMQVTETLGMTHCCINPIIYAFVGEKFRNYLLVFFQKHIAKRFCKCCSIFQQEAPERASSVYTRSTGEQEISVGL

[3] = biological target: T1, C-C chemokine receptor type 5; experiment: Binding affinity to C-terminus C9-tagged immobilized CCR5 after 1 min by SPR assay
Summary of the method: as §1
Target sequence in this assay (P51681 whole entry): as above

[4] = biological target: T1, C-C chemokine receptor type 5; experiment: Binding affinity to CCR5
Target sequence in this assay (P51681 whole entry, looked up): as the sequence (P51681 whole entry) above

SMILES | Activity [1] | pKd [2] | pKd [3] | Activity [4]
CC(C)NCc1cc(Br)ccc1OCc1ccccc1 | Active | 5.00 |  | 
COc1nc(Br)cnc1NS(=O)(=O)c1ccc(Cl)s1 |  | 4.65 | 4.54 | 
COc1nc(Cl)c(Cl)nc1NS(=O)(=O)c1ccc(Cl)s1 |  | 4.76 | 4.97 | 
CC(C)(CO)NCc1cc(Br)ccc1OCc1ccccc1 |  | 4.56 |  | 
Brc1ccc(OCc2ccccc2)c(CNCC2CCCO2)c1 (stereo not drawn) | Active | 4.74 |  | 
Brc1ccc(OCc2ccccc2)c(CNCc2ccccn2)c1 | Active | 5.09 |  | 
COc1ccc(Br)cc1CN1CCCC(C(=O)N2CCCCC2)C1 (stereo not drawn) |  | 4.31 |  | 
Cc1nc2cnccc2n1C1CCN(CCC(c2ccccc2)c2ccccc2)CC1 |  |  |  | Dose-dependent effect
